The values below come from ChEMBL document CHEMBL1122131, “1,1,2-triphenylbut-1-enes: relationship between structure, estradiol receptor affinity, and mammary tumor inhibiting properties” (1982).

The target of assay [1] is Estrogen receptor (Bos taurus) (UniProt Q9XSB5+P49884). As to the kind of experiment: Binding affinity against Estrogen receptor in calf-uterine cytosol relative to 17-beta-estradiol using [3H]estradiol. It is filed as protein assay. The method, boiled down: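 Calf uterine cytosol was incubated with [3H]estradiol and six concentrations of unlabeled competitor at 4 °C for 16 h. Incubation was stopped with dextran-coated charcoal; after centrifugation, supernatant radioactivity was counted. The concentrations of estradiol and of test compound giving 50% displacement were read from a semilog plot. Relative binding affinity = [E2]/[I] × 100.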

For assay [2], the system named is Mus musculus. As to the kind of experiment: Anti-neoplastic effect in estrogen and progesterone receptor positive hormone-dependent postmenopausal human mammary carcinoma bearing mice at 2.2 mg/kg/day. It is filed as functional. The method, boiled down: (§1)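 Human ER- and PR-positive, hormone-dependent postmenopausal mammary carcinoma, serially transplanted in NMRI nu/nu mice (castrated females or males, about 25 g, 6–7 weeks old, 10–12 per group). Drug given sc in olive oil 6 times/week; controls received vehicle for 4–6 weeks. Two tumor diameters measured weekly. Size is relative to treatment start (=1), averaged after 4 weeks. Compared with controls at α ≤ 0.05.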

Assay [3] has as its system Mus musculus. As to the kind of experiment: Anti-neoplastic effect in estrogen and progesterone receptor positive hormone-dependent postmenopausal human mammary carcinoma bearing mice at 2.5 mg/kg/day. It is filed as functional. The method, boiled down:
as §1

The test system of assay [4] is Rattus norvegicus. As to the kind of experiment: Percent partial remission in DMBA-induced hormone-dependent mammary carcinoma bearing rats at 1.71 mg/kg/day. It is filed as functional. The method, boiled down: (§2)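 Female Sprague-Dawley rats received one 20 mg DMBA dose by gastric intubation at age 50 days. About 4 weeks later, rats with at least one tumor over 140 mm² were grouped in tens. Drug given sc in olive oil 6 times/week. Read-outs were tumors classed as complete remission, partial remission, no change or progression, plus % change in tumor area and in body weight.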

The test system of assay [5] is Rattus norvegicus. As to the kind of experiment: Percent partial remission in DMBA-induced hormone-dependent mammary carcinoma bearing rats at 6.83 mg/kg/day. It is filed as functional. The method, boiled down: as §2
The subject of assay [6] is Rattus norvegicus. As to the kind of experiment: Percent unchanged tumor size in DMBA-induced hormone-dependent mammary carcinoma bearing rats at 1.71 mg/kg/day. It is filed as functional. The method, boiled down:
as §2

For assay [7], the system named is Rattus norvegicus. As to the kind of experiment: Percent change in body weight in DMBA-induced hormone-dependent mammary carcinoma bearing rats at 0.85 mg/kg/day. It is filed as functional. The method, boiled down: as §2
Assay [8] relates to Rattus norvegicus. As to the kind of experiment: Percent change in tumor area in DMBA-induced hormone-dependent mammary carcinoma bearing rats at 1.71 mg/kg/day. It is filed as functional. The method, boiled down:
as §2

Assay [9] concerns Rattus norvegicus. As to the kind of experiment: Percent partial remission in DMBA-induced hormone-dependent mammary carcinoma bearing rats at 0.85 mg/kg/day. It is filed as functional. The method, boiled down:
as §2

The subject of assay [10] is Rattus norvegicus. As to the kind of experiment: Percent change in tumor area in DMBA-induced hormone-dependent mammary carcinoma bearing rats at 0.85 mg/kg/day. It is filed as functional. The method, boiled down: as §2
Assay [11] relates to Rattus norvegicus. As to the kind of experiment: Percent change in body weight in DMBA-induced hormone-dependent mammary carcinoma bearing rats at 6.83 mg/kg/day. It is filed as functional. The method, boiled down: as §2
Assay [12] relates to Rattus norvegicus. The assay is described as follows: Percent tumor progression in DMBA-induced hormone-dependent mammary carcinoma bearing rats at 0.85 mg/kg/day. It is filed as functional. The method, boiled down:
as §2

Assay [13] relates to Rattus norvegicus. As to the kind of experiment: Percent change in tumor area in DMBA-induced hormone-dependent mammary carcinoma bearing rats at 6.83 mg/kg/day. It is filed as functional. The method, boiled down: as §2
The subject of assay [14] is Rattus norvegicus. As to the kind of experiment: Percent tumor progression in DMBA-induced hormone-dependent mammary carcinoma bearing rats at 1.71 mg/kg/day. It is filed as functional. The method, boiled down:
as §2

Assay [15] deals with Rattus norvegicus. The assay is described as follows: Percent change in body weight in DMBA-induced hormone-dependent mammary carcinoma bearing rats at 1.71 mg/kg/day. It is filed as functional. The method, boiled down: as §2
The subject of assay [16] is Rattus norvegicus. As to the kind of experiment: Percent unchanged tumor size in DMBA-induced hormone-dependent mammary carcinoma bearing rats at 6.83 mg/kg/day. It is filed as functional. The method, boiled down: as §2
Assay [17] has as its system Rattus norvegicus. As to the kind of experiment: Percent tumor progression in DMBA-induced hormone-dependent mammary carcinoma bearing rats at 6.83 mg/kg/day. It is filed as functional. The method, boiled down:
as §2

Assay [18] deals with Rattus norvegicus. The assay is described as follows: Percent unchanged tumor size in DMBA-induced hormone-dependent mammary carcinoma bearing rats at 0.85 mg/kg/day. It is filed as functional. The method, boiled down:
as §2

For assay [19], the system named is Rattus norvegicus. The assay is described as follows: Percent complete remission in DMBA-induced hormone-dependent mammary carcinoma bearing rats at 0.85 mg/kg/day. It is filed as functional. The method, boiled down: as §2
In assay [20] the test system is Mus musculus. The assay is described as follows: Anti-neoplastic effect in estrogen and progesterone receptor positive hormone-dependent postmenopausal human mammary carcinoma bearing mice at 3.4 mg/kg/day. It is filed as functional. The method, boiled down:
as §1

In assay [21] the test system is Rattus norvegicus. The assay is described as follows: Percent complete remission in DMBA-induced hormone-dependent mammary carcinoma bearing rats at 6.83 mg/kg/day. It is filed as functional. The method, boiled down:
as §2

The subject of assay [22] is Rattus norvegicus. The assay is described as follows: Percent complete remission in DMBA-induced hormone-dependent mammary carcinoma bearing rats at 1.71 mg/kg/day. It is filed as functional. The method, boiled down:
as §2

For assay [23], the system named is Mus musculus. As to the kind of experiment: Anti-neoplastic effect in estrogen and progesterone receptor positive hormone-dependent postmenopausal human mammary carcinoma bearing mice at 3 mg/kg/day. It is filed as functional. The method, boiled down: as §1

With `CCC(=C(c1ccccc1)c1ccccc1)c1ccccc1`, the RBA in assay [1] was determined as 0.8%. Moreover, the Tumor size in the assay with Mus musculus [2] was found to be 1.61.

In turn, `CC/C(=C(\c1ccccc1)c1cccc(OC(C)=O)c1)c1ccccc1` had an RBA in assay [1] of 0.3%. In the assay with Mus musculus [3], the Tumor size was determined as 2.41.

Consider `CC/C(=C(/c1ccccc1)c1ccc(OC(C)=O)cc1)c1ccccc1`, for which, in assay [1], the RBA is 5.7%. In the assay with Mus musculus [3], this molecule registered a Tumor size of 1.24.

As for `CCC(=C(c1cccc(OC(C)=O)c1)c1cccc(OC(C)=O)c1)c1cccc(OC(C)=O)c1`, the Tumors was 16% in the assay on Rattus norvegicus [4]; 30% in the assay on Rattus norvegicus [5]; 37% with Rattus norvegicus [6]; 14% in the assay with Rattus norvegicus [9]; 40% in the assay with Rattus norvegicus [12]; 44% in the assay on Rattus norvegicus [14]. In addition, the Tumors with Rattus norvegicus [16] came to 30%; with Rattus norvegicus [17], 35%; in the assay with Rattus norvegicus [18], 44%; in the assay on Rattus norvegicus [19] it was 2%. For the same molecule, the Change in the assay with Rattus norvegicus [7] was 5.2%; with Rattus norvegicus [8] it was 78%; in the assay with Rattus norvegicus [10], 102%; with Rattus norvegicus [11] it was 3.6%; with Rattus norvegicus [13], 54%; with Rattus norvegicus [15] it was 3.2%. Also, the Change with Rattus norvegicus [21] is 5%; in the assay with Rattus norvegicus [22], 3%. In addition, in assay [1], the RBA stood at 1.5%. This molecule also returned a Tumor size in the assay with Mus musculus [20] of 2.12.

Turning to `CCC(=C(c1ccccc1)c1ccccc1)c1ccc(OC(C)=O)cc1`, the RBA in assay [1] stood at 3.8%. This molecule yielded a Tumor size in the assay on Mus musculus [3] of 1.12.

In assay [1], `CC/C(=C(/c1ccc(OC(C)=O)cc1)c1cccc(OC(C)=O)c1)c1cccc(OC(C)=O)c1` returned an RBA of 1.8%. In addition, in the assay on Mus musculus [20], the Tumor size is given as 2.44.

The molecule `CC/C(=C(\c1ccc(OC(C)=O)cc1)c1cccc(OC(C)=O)c1)c1ccc(OC(C)=O)cc1` returned an RBA in assay [1] of 3%. In the assay with Mus musculus [20], this molecule gave a Tumor size of 2.04.

In assay [1], `CC/C(=C(/c1ccccc1)c1cccc(OC(C)=O)c1)c1cccc(OC(C)=O)c1` registered an RBA of 1.1%. The molecule further yielded a Tumor size with Mus musculus [23] of 1.35.

For the molecule `CCC(=C(c1ccc(OC(C)=O)cc1)c1ccc(OC(C)=O)cc1)c1ccc(OC(C)=O)cc1`, the RBA in [1] was determined as 4.2%. Further, in the assay with Mus musculus [20], the Tumor size turned out to be 1.52.

`CCC(=C(c1cccc(OC(C)=O)c1)c1cccc(OC(C)=O)c1)c1ccccc1` registered an RBA in assay [1] of 1.2%. Moreover, in the assay on Mus musculus [23], the Tumor size was 2.4.

Take `CC/C(=C(\c1ccccc1)c1cccc(OC(C)=O)c1)c1cccc(OC(C)=O)c1`: the RBA in [1] was determined as 0.2%. In the assay with Mus musculus [23], this molecule displayed a Tumor size of 2.36.

In turn, `CCC(=C(c1ccccc1)c1ccccc1)c1cccc(OC(C)=O)c1` yielded an RBA in assay [1] of 1.5%. In addition, in the assay on Mus musculus [3], the Tumor size stood at 1.04.

With `CC/C(=C(/c1ccccc1)c1ccc(OC(C)=O)cc1)c1ccc(OC(C)=O)cc1`, in assay [1], the RBA is 5.9%. The molecule further yielded a Tumor size with Mus musculus [23] of 0.83.

In assay [1], `CC/C(=C(/c1ccccc1)c1cccc(OC(C)=O)c1)c1ccccc1` yielded an RBA of 0.7%. The same molecule gave a Tumor size in the assay on Mus musculus [3] of 2.12.

Turning to `CC/C(=C(\c1ccccc1)c1ccc(OC(C)=O)cc1)c1ccccc1`, the RBA in assay [1] was determined as 2%. Further, the Tumor size in the assay on Mus musculus [3] is on record as 1.3.

For the molecule `CCC(=C(c1ccc(OC(C)=O)cc1)c1ccc(OC(C)=O)cc1)c1ccccc1`, the RBA in assay [1] amounted to 6.8%. Further, the Tumor size in the assay on Mus musculus [23] is recorded as 0.81.

As to `CC/C(=C(\c1ccccc1)c1ccc(OC(C)=O)cc1)c1ccc(OC(C)=O)cc1`, the RBA in assay [1] stood at 1%. In addition, in the assay with Mus musculus [23], the Tumor size is listed as 1.39.

In [1], `CC/C(=C(\c1ccc(OC(C)=O)cc1)c1cccc(OC(C)=O)c1)c1cccc(OC(C)=O)c1` showed an RBA of 2.7%. The same molecule had a Tumor size with Mus musculus [20] of 1.69.
